# A1 apoptosis 2 – A1 inhibition read as caspase activation | caspase activation, % (concentration not given with the values) | AID 2465 | 24,000 tested, under 10 active | MEF A1-2A-BIM cells, caspase-Glo luminescence, 3 h; percent of clofoctol response, DMSO zero; in the data active means caspase activation above about 5.9%; inconclusive means no clear call, values can overlap the other calls; inactive means below about 2.2%
#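 Material: mouse embryonic fibroblasts co-expressing A1 and BIM (A1-2A-BIM), primed for A1 dependence / Quantity: 2500 cells/well / Buffer or medium: RPMI-1640 growth medium with 10% FBS / Doses: 50 nL compound per well, pinned / Schedule: 3 h compound exposure at 37 °C / Signal: Caspase-Glo luminescence (DEVD substrate) / Measure: Caspase-3/7 activation, seen as rise in luminescence signal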
# T cruzi HTS – inhibitors of intracellular Trypanosoma cruzi | intracellular Trypanosoma cruzi in host cells, plate reader | activity score (inhibition), % at 5.01 µM | actives 4.9% (n = 22,000); in the data active means activity score above about 55%; inconclusive means no clear call, values can overlap the other calls;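 further: parasites and compound incubated about four days before reading; 0% = median of neutral control wells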
# INS-1E rescue – INS-1E beta cell protection from cytokine death; INS-1E cytokine-induced death, ATP luminescence, 48 h; normalised: neutral wells 0, positive control 100; protection from cytokine-induced ATP loss, % at 10 µM; actives 0.1% (n = 20,000);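 active means mean replicate protection from cytokine-induced ATP loss at least 50% and at least 75% of replicates each reaching 50%; inconclusive means meets only one of the two criteria, mean or replicate share; inactive means fails both the mean and replicate share criteria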
#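 Material: INS-1E rat cells; Quantity: 8000 cells/well; Buffer or medium: phenol-red-free RPMI with 5% fetal bovine serum; Probe or stimulus: cytokine cocktail of IFN-γ, TNF-α and IL-1β; Compound dosing: single test concentration per compound, delivered by pin transfer; Incubation: 48 h co-treatment, 10 min post-lysis read; Signal: CellTiter-Glo luminescence.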
# Active calls of the source: *; ? = inconclusive; · = no result shown. This is one part of a sample in which hits are shown more often than they occur.
SMILES,A1 apoptosis 2,T cruzi HTS,INS-1E rescue
C[C@@H]1CN([C@@H](C)CO)C(=O)Cc2cc(NC(=O)Nc3ccc(F)cc3)ccc2O[C@@H]1CN(C)Cc1ccc(C(=O)Nc2ccccc2N)cc1,·,63*,-6
COC(=O)CCCCCCC(=O)N/N=C/c1cc(F)ccc1O,-1,-7,-4
O=C(NO)c1ccc(C(=O)N/N=C/c2ccc([N+](=O)[O-])s2)cc1,0,38,16
C[C@@H]1CN([C@H](C)CO)C(=O)Cc2cc(NC(=O)C3CCCCC3)ccc2O[C@@H]1CN(C)Cc1ccc(Cl)c(Cl)c1,·,57*,-78
C[C@H](CO)N1C[C@H](C)[C@@H](CN(C)Cc2ccc(Oc3ccccc3)cc2)Oc2c(NC(=O)Nc3ccc4c(c3)OCO4)cccc2C1=O,·,28,-46
C[C@H]1CN([C@@H](C)CO)C(=O)c2cccc(NC(=O)Nc3ccc(C(F)(F)F)cc3)c2O[C@@H]1CN(C)C(=O)Nc1ccc(C(F)(F)F)cc1,0,47,-58
C[C@@H]1CCCCO[C@@H](CN(C)Cc2ccc(C(=O)Nc3ccccc3N)cc2)[C@@H](C)CN([C@H](C)CO)C(=O)c2cc(NS(=O)(=O)c3ccc(Cl)cc3)ccc2O1,-1,78*,-5
C[C@H](CO)N1C[C@H](C)[C@H](CN(C)Cc2ccc(Oc3ccccc3)cc2)Oc2ccc(NC(=O)Cc3ccccc3)cc2CC1=O,1,54,-41
C[C@@H]1CCCCO[C@H](CN(C)C(=O)Nc2ccc(C(F)(F)F)cc2)[C@@H](C)CN([C@H](C)CO)C(=O)c2cc(NC(=O)Nc3ccc(F)cc3)ccc2O1,0,65*,-16
COc1ccc(S(=O)(=O)Nc2ccc3c(c2)C(=O)N([C@H](C)CO)C[C@H](C)[C@@H](CN(C)Cc2ccc(Cl)c(Cl)c2)OCCCC[C@H](C)O3)cc1,0,·,·
O=C(N/N=C/c1ccc(C(F)(F)F)cc1)c1ccccn1,-11,-11,1
COC(=O)CCCCCCC(=O)N/N=C/c1cccc(C(=O)O)c1,2,-24,6
Cc1ccc(S(=O)(=O)Nc2ccc3c(c2)C(=O)N([C@H](C)CO)C[C@@H](C)[C@H](CN(C)Cc2ccc(Cl)c(Cl)c2)OCCCC[C@@H](C)O3)cc1,-1,·,·
C[C@H](CO)N1C[C@H](C)[C@H](CN(C)S(=O)(=O)c2ccccc2)Oc2ncc(C#Cc3ccc(F)cc3)cc2C1=O,0,52,·
C[C@@H]1CN([C@@H](C)CO)C(=O)Cc2cc(NC(=O)Cc3cn(C)c4ccccc34)ccc2O[C@@H]1CN(C)Cc1ccc(Cl)c(Cl)c1,·,69*,-46
CN(C)CCCOc1ccc(/C=N/NC(=O)c2ccccc2O)cc1,-2,26,-3
C[C@@H]1CCCCO[C@H](CN(C)Cc2ccccc2)[C@@H](C)CN([C@H](C)CO)C(=O)c2cc(NC(=O)Nc3ccc(F)cc3)ccc2O1,-1,-1,-3
C[C@@H]1CN([C@H](C)CO)C(=O)c2cccc(NC(=O)Nc3ccc(C(F)(F)F)cc3)c2O[C@@H]1CN(C)Cc1ccc2c(c1)OCO2,1,?,-27
COc1cc2c(cc1OC)CN(C(=O)[C@@H]1[C@H]3C(=O)O[C@H](c4ccccc4)[C@H](c4ccccc4)N3[C@H](c3ccc(O)cc3)[C@@]13C(=O)Nc1ccc(C#CC4=CCCCC4)cc13)CC2,1,·,·
C[C@@H]1CN([C@@H](C)CO)C(=O)c2cc(NS(=O)(=O)c3ccc(F)cc3)ccc2O[C@@H]1CN(C)Cc1ccc(C(=O)Nc2ccccc2N)cc1,·,31,17
C[C@@H]1CN([C@@H](C)CO)C(=O)c2cccc(NC(=O)c3ccncc3)c2O[C@@H]1CN(C)C(=O)Nc1ccc(F)cc1,1,-7,10
C[C@H](CO)N1C[C@H](C)[C@@H](CN(C)Cc2ccc3c(c2)OCO3)Oc2ccc(NC(=O)C3CCCCC3)cc2CC1=O,0,·,·
Cc1ccc(S(=O)(=O)Nc2ccc3c(c2)CC(=O)N([C@H](C)CO)C[C@@H](C)[C@H](CN(C)Cc2ccccc2)O3)cc1,·,67*,0
COC(=O)[C@@]1(Cc2ccccc2N=[N+]=[N-])N=C(c2ccc(OCCCO)cc2)O[C@H]1c1ccccc1,-1,·,·
COC(=O)CCCCCCC(=O)N/N=C/[C@@H](O)[C@@H](O)[C@H](O)[C@H](O)CO,0,-6,-10
SMILES,A1 apoptosis 2,T cruzi HTS,INS-1E rescue
O=C(N/N=C/Cc1ccccc1)c1ccccn1,-2,7,5
C[C@@H]1CN([C@H](C)CO)C(=O)Cc2cc(N(C)C)ccc2O[C@@H]1CN(C)Cc1ccc2c(c1)OCO2,·,-23,-7
O=C(O)CCCCCC(=O)N/N=C/c1ccccc1Cl,1,-1,3
CCCNc1ncnc2ccccc12,0,·,·
C[C@@H]1CN([C@@H](C)CO)C(=O)Cc2cc(NC(=O)C3CC3)ccc2O[C@@H]1CN(C)Cc1ccc(C(=O)Nc2ccccc2N)cc1,·,58*,-8
C[C@H]1CN([C@@H](C)CO)C(=O)Cc2cc(NC(=O)Cc3ccccc3)ccc2O[C@@H]1CN(C)Cc1ccc(C(F)(F)F)cc1,0,58*,-6
C=CCNC(=O)[C@H]1[C@@H]2C(=O)O[C@@H](c3ccccc3)[C@@H](c3ccccc3)N2[C@@H](c2ccc(OCCO)cc2)[C@]12C(=O)N(C(=O)OCCOC)c1ccc(C#CC3(O)CCCCCC3)cc12,1,·,·
C[C@@H]1CN([C@@H](C)CO)C(=O)c2cccc(NC(=O)c3ccc(-c4nccs4)cc3)c2O[C@H]1CN(C)C(=O)Nc1ccc(C(F)(F)F)cc1,·,68*,1
C[C@H](CO)N1C[C@H](C)[C@@H](CN(C)Cc2ccc3c(c2)OCO3)Oc2ccc(NS(=O)(=O)c3ccc(F)cc3)cc2C1=O,-1,59*,3
C[C@@H]1CN([C@@H](C)CO)C(=O)c2cc(NS(=O)(=O)c3ccc(F)cc3)ccc2O[C@H]1CN(C)Cc1ccc(C(F)(F)F)cc1,-1,38,-13
O=C(CCCCCCC(=O)Nc1ccccc1O)N/N=C/c1ccc(-c2cccc(Cl)c2)o1,-1,·,·
C[C@H](CO)N1C[C@H](C)[C@@H](CN(C)Cc2ccc(Oc3ccccc3)cc2)Oc2ccc(NC(=O)Nc3cccc4ccccc34)cc2CC1=O,-1,·,·
C[C@@H]1CN([C@H](C)CO)C(=O)c2cccc(NC(=O)NC3CCCCC3)c2O[C@H]1CN(C)Cc1ccccc1,-2,23,8
C[C@H]1CN([C@@H](C)CO)C(=O)c2cc(NC(=O)Nc3ccc(C(F)(F)F)cc3)ccc2O[C@@H]1CN(C)CC1CCCCC1,1,5,-1
C[C@H]1CN([C@@H](C)CO)C(=O)c2cccc(NC(=O)Nc3ccc(C(F)(F)F)cc3)c2O[C@H]1CN(C)Cc1ccc(C(F)(F)F)cc1,·,63*,-55
C[C@@H]1CN([C@@H](C)CO)C(=O)c2cc(NC(=O)Cc3cn(C)c4ccccc34)ccc2O[C@H]1CN(C)Cc1ccc(C(F)(F)F)cc1,-2,82*,-24
CC(C)(C)OC(=O)Nc1cccc(/C=N/NC(=O)CCCCC(=O)NO)c1,·,5,21
C[C@@H]1CN([C@@H](C)CO)C(=O)c2cccc(NC(=O)Nc3ccc(C(F)(F)F)cc3)c2O[C@@H]1CN(C)Cc1ccc(Cl)c(Cl)c1,0,79*,-31
O=C(O)CCCCCCC(=O)NN=C1CCCCCCC1,-1,-21,8
C[C@@H]1CN([C@H](C)CO)C(=O)c2cccc(NC(=O)Nc3ccc(C(F)(F)F)cc3)c2O[C@H]1CN(C)Cc1ccc2c(c1)OCO2,-1,80*,-58
O=C(O)CCCCCC(=O)N/N=C/c1cccnc1,·,-25,-7
